Published values collected from several papers.
Compare with care: the assays were run in different laboratories.

Structure (SMILES)	test system	setting	quantity	result
CC1(CN)CCN(c2cnc3c(Sc4ccncc4Cl)n[nH]c3n2)CC1	male Sprague-Dawley rat, plasma	oral, 10 mg/kg	AUC	411 ng·h/mL
O=C(C=Cc1ccccc1)Nc1cc(-c2ccnc(N3CCC(O)CC3)c2)ccn1	female Sprague-Dawley rat, plasma	intravenous, 5 mg/kg	AUC(0-inf)	375 ng·h/mL
N#C[C@@]12C[C@@H]1[C@@H](n1cnc3c(N[C@@H](C4CCC4)C4CC4)nc(I)nc31)[C@H](O)[C@@H]2O	male Wistar rat, plasma	oral, 3 mg/kg	AUC(0-t)	66.4 ng·h/mL
O=c1cc(-c2ccc(O)c(O)c2)oc2cc(O)cc(O)c12	male Sprague-Dawley rat, plasma	oral, 30 mg/kg	AUC(0-inf)	98.6 ng·h/mL
C[C@H]1[C@@H](O)O[C@@H]2O[C@@]3(C)CC[C@H]4[C@H](C)CC[C@@H]1[C@@]24OO3	Sprague-Dawley rat, plasma	oral, 10 mg/kg	AUC(0-t)	197 ng·h/mL
O=C1c2ccncc2C(=O)c2c1[nH]c1ccccc21	rat, plasma	intravenous, 1 mg/kg, single dose	AUC(0-inf)	1.43 µM·h
O=C1CC[C@H](N2Cc3cc(N4CCN(CC5CCN(c6ccc([C@@H]7c8ccc(O)cc8CC[C@@H]7c7ccccc7)cc6)CC5)CC4)ccc3C2=O)C(=O)N1	female Sprague-Dawley rat, plasma	oral, 20 mg/kg, fed	AUC(0-t)	18400 ng·h/mL
COc1ccc2cc3n(c(=O)c2c1OC)CCc1cc2c(cc1-3)OCO2	male Sprague-Dawley rat, blood	oral, 50 mg/kg	AUC(0-inf)	985 ng·h/mL
CCC[C@H](NC(=O)[C@@H]1CCCN1C(=O)[C@@H](NC(=O)[C@H](N)CC(N)=O)[C@@H](C)CC)C(=O)N[C@@H](CC(C)C)C(=O)N[C@@H](Cc1ccc(O)cc1)C(=O)N[C@H](CO)C(=O)N[C@@H](Cc1ccccc1)C(=O)N[C@@H](C)C(=O)N[C@H](CO)C(N)=O	rat, plasma	subcutaneous, 10 mg/kg, single dose	AUC(0-t)	1200 ng·h/mL
CC(=Nc1ccc(N=Cc2cnccn2)cc1)N(C)C	male Sprague-Dawley rat, plasma	intravenous, 20 mg/kg	AUC(0-t)	254 ng·h/mL
Cc1c(C(=O)O)ccc2c3n(nc12)[C@@H]1[C@H](C3)N(CC2CC2)[C@@]2(C(=O)Nc3cc(Cl)ccc32)[C@H]1c1cccc(Cl)c1F	male rat, plasma	oral, 2 mg/kg	AUC(0-inf)	64.2 µM·h
